Consider eight compounds from ChEMBL document CHEMBL1132187, “Synthesis, in vitro antiproliferative activity, and DNA-binding properties of hybrid molecules containing pyrrolo[2,1-c][1, 4]benzodiazepine and minor-groove-binding oligopyrrole carriers” (J Med Chem, 1999).

In one test the target is Nucleic Acid. In words: Inhibitory concentration against human estrogen receptor(ER) polymerase chain reaction product. The format is nucleic-acid assay. A digest of the protocol: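 Target DNA was 20 ng of pBLCAT8ERCAT1 plasmid, preincubated 5 min at room temperature with increasing drug amounts, then PCR-amplified with Taq: 92 °C 1 min, 55 °C annealing 1 min, 72 °C 1 min. Products run on 2% agarose gels; IC50 is the concentration giving 50% inhibition of ER PCR product generation.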

The next test relates to Jurkat. In words: In vitro inhibition of Jurkat cell proliferation. The format is functional, cell-based. Particulars: Homo sapiens. A digest of the protocol:
(§1)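 Exponentially growing cells kept as stationary suspension in RPMI 1640 with 10% FCS, 2 mM L-glutamine, penicillin/streptomycin; exposed to a range of drug concentrations (DMSO stock 1 mg/mL, diluted just before addition) for 4 days; survivors counted by Coulter counter. IC50 vs untreated controls, duplicate cultures per concentration, experiments repeated at least twice, vehicle controls included.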

A short description of test [1]: Inhibitory concentration against human c-myc polymerase chain reaction product. The format is functional. A digest of the protocol: (§2)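 Target DNA was 20 ng of preamplified, purified PCR product, preincubated 5 min at room temperature with increasing drug amounts, then PCR-amplified with Taq: 92 °C 1 min, 62 °C annealing 1 min, 72 °C 1 min. Products run on 2% agarose gels; IC50 is the concentration giving 50% inhibition of PCR product generation.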

Test [2] has as its system Human immunodeficiency virus 1. In words: Inhibitory concentration against HIV-1 LTR polymerase chain reaction product. It is filed as functional. The gist of the method: as §2
A further test has as its system K562. In words: In vitro inhibition of K-562 cell proliferation. The format is functional, cell-based. Particulars: Homo sapiens. A digest of the protocol: as §1

As a reminder, the IC50 is the concentration that gives 50% inhibition. For the compound `COc1cc2c(cc1OCCC(=O)Nc1cc(C(=O)Nc3cc(C(=O)Nc4cc(C(=O)Nc5cc(C(=O)NCCC(=N)N)n(C)c5)n(C)c4)n(C)c3)n(C)c1)N=C[C@@H]1CCCN1C2=O`, the IC50 against Nucleic Acid turned out to be 200 nM; with Jurkat, 70 nM; in test [1] it was 2000 nM; in test [2], 2000 nM; in the test with K562 it was 40 nM.
`Cn1cc(NC(=O)c2cc(NC(=O)c3cc(NC(=O)c4cc(N)cn4C)cn3C)cn2C)cc1C(=O)NCCC(=N)N`: the IC50 on Nucleic Acid came out at 500 nM; with Jurkat, 25000 nM; in test [1], 12000 nM; in test [2] it was 20000 nM; in the test on K562 it was 12000 nM.
As to `COc1cc2c(cc1OCCC(=O)Nc1cc(C(=O)Nc3cc(C(=O)NCCC(=N)N)n(C)c3)n(C)c1)N=C[C@@H]1CCCN1C2=O`, the IC50 was determined as 2000 nM against Nucleic Acid; 50000 nM with Jurkat; 6000 nM in test [1]; 800 nM in test [2]; 6000 nM in the test on K562.
Regarding `Cn1cc(NC(=O)c2cc(NC(=O)c3cc(NC=O)cn3C)cn2C)cc1C(=O)NCCC(=N)N`, the IC50 against Nucleic Acid worked out at 5000 nM; with Jurkat, 20000 nM; in test [1] it was 25000 nM; in test [2] it was 50000 nM; in the test with K562, 12000 nM.
On the same counts, the results for `COC(=O)CCOc1cc2c(cc1OC)C(=O)N1CCC[C@H]1C=N2` are more than 250000 nM, 3000 nM, more than 250000 nM, more than 250000 nM and 1500 nM.
On to `COc1cc2c(cc1OCCC(=O)Nc1cc(C(=O)NCCC(=N)N)n(C)c1)N=C[C@@H]1CCCN1C2=O`, for which the IC50 against Nucleic Acid is 3000 nM; in the test with Jurkat it was 80000 nM; in test [1] it was 4000 nM; in test [2], 1000 nM; in the test on K562, more than 100000 nM.
On the same counts, the results for `COc1cc2c(cc1OCCC(=O)Nc1cc(C(=O)Nc3cc(C(=O)Nc4cc(C(=O)NCCC(=N)N)n(C)c4)n(C)c3)n(C)c1)N=C[C@@H]1CCCN1C2=O` are 800 nM, 800 nM, 2500 nM, 2000 nM and 700 nM.
As for `COc1cc2c(cc1OC)C(=O)N1CCC[C@H]1C=N2`, the figures for the 50% inhibitory concentration (IC50) in the test on Jurkat and with K562 were 2200 nM and 1000 nM, respectively.
